Active and inactive are the calls of the source. No cut-off for these calls is given here.
Columns and labels:
[1] = target: T1, Toll-like receptor 4 (Mus musculus, UniProt Q9QUK6); assay: Inhibition of LPS-induced TLR4 activation in mouse RAW264.7 cells assessed as reduction in NO production after 18 to 24 hrs; format: cell-based
T1 sequence (Q9QUK6 whole entry): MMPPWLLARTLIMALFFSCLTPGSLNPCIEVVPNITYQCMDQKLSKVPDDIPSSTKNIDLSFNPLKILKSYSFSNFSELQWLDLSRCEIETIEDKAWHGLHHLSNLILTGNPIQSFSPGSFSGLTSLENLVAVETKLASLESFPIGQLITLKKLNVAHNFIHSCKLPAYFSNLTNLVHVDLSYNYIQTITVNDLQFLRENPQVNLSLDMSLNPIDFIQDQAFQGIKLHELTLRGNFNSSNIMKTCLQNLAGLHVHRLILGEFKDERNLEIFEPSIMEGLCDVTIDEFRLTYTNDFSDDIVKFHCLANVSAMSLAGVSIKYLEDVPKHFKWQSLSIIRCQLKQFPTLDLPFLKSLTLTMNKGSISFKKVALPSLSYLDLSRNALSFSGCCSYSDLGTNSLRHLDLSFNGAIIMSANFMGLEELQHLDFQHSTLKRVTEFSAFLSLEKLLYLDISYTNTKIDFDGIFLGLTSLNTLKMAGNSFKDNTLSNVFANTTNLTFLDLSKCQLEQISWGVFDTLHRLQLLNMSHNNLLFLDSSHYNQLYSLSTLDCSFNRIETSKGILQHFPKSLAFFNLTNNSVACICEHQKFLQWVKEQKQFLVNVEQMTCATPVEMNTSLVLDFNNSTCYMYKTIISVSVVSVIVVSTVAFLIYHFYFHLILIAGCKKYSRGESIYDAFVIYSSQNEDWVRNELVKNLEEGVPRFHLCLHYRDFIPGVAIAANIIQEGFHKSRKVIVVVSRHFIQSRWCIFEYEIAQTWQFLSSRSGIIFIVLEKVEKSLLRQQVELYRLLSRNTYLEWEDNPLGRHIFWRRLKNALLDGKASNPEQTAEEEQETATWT
Summary of the method: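 RAW264.7 cells, 100,000 per well, grown 24 h in RPMI with 10% FBS, then switched to unsupplemented RPMI. LPS and compound added together, 18–24 h at 37 °C. Medium nitrite measured with 2,3-diaminonaphthalene (ex 365/em 450 nm) against a nitrite standard curve. Quadruplicate; IC50 by a modified Kou-type method.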

[2] = test system: Blood; assay: Cytotoxicity against human whole blood assessed as hemolysis at 1 mM; format: tissue-based; settings: 1000 µM
Summary of the method: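 Human whole blood anticoagulated with lepirudin, exposed to compound at up to 1 mM; hemolysis checked.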

[3] = target: Platelet-derived growth factor receptor beta (Homo sapiens) (UniProt P09619); assay: Inhibition of PDGFRB at 16 uM by luciferase fragment complementation assay
[4] = target: Glycogen synthase kinase-3 alpha (Homo sapiens) (UniProt P49840); assay: Inhibition of GSK3alpha at 16 uM by luciferase fragment complementation assay
[5] = target: RAC-alpha serine/threonine-protein kinase (Homo sapiens) (UniProt P31749); assay: Inhibition of AKT1 at 16 uM by luciferase fragment complementation assay
[6] = target: Calcium/calmodulin-dependent protein kinase type 1 (Homo sapiens) (UniProt Q14012); assay: Inhibition of CAMK1 at 16 uM by luciferase fragment complementation assay
[7] = target: Hepatocyte growth factor receptor (Homo sapiens) (UniProt P08581); assay: Inhibition of MET at 16 uM by luciferase fragment complementation assay
[8] = target: Mitogen-activated protein kinase 1 (Homo sapiens) (UniProt P28482); assay: Inhibition of […] at 16 uM by luciferase fragment complementation assay
[9] = target: Serine/threonine-protein kinase PLK4 (Homo sapiens) (UniProt O00444); assay: Inhibition of PLK4 at 16 uM by luciferase fragment complementation assay
[10] = target: Discoidin domain-containing receptor 2 (Homo sapiens) (UniProt Q16832); assay: Inhibition of DDR2 at 16 uM by luciferase fragment complementation assay
[11] = target: Proto-oncogene tyrosine-protein kinase Src (Homo sapiens) (UniProt P12931); assay: Inhibition of SRC at 16 uM by luciferase fragment complementation assay
[12] = target: Serine/threonine-protein kinase PAK 1 (Homo sapiens) (UniProt Q13153); assay: Inhibition of PAK1 at 16 uM by luciferase fragment complementation assay
[13] = target: Protein kinase C gamma type (Homo sapiens) (UniProt P05129); assay: Inhibition of PKCgamma at 16 uM by luciferase fragment complementation assay
[14] = target: Serine/threonine-protein kinase pim-1 (Homo sapiens) (UniProt P11309); assay: Inhibition of PIM1 at 16 uM by luciferase fragment complementation assay
[15] = target: T2, Toll-like receptor 4 (Homo sapiens, UniProt O00206); assay: Inhibition of LPS-induced TLR4 activation in human whole blood assessed as inhibition of IL-6 release preincubated for 5 to 10 mins
Summary of the method: (§1)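 Fresh human blood anticoagulated with lepirudin, preincubated with compound 5–10 min at 37 °C, then stimulated with 100 ng/mL ultrapure E. coli 0111:B4 LPS, rotating 2 h at 37 °C. Stopped with EDTA 10 mM final; plasma TNF-α, IL-8 and IL-6 measured by singleplex Bio-plex, expressed as % of LPS without inhibitor. n = 3 or 9, paired two-sided t-test.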

[16] = target: T2, Toll-like receptor 4; assay: Inhibition of LPS-induced TLR4 activation in human whole blood assessed as inhibition of IL-6 release at 250 uM preincubated for 5 to 10 mins; summary of the method: as §1
[17] = target: T2, Toll-like receptor 4; assay: Inhibition of LPS-induced TLR4 activation in human whole blood assessed as inhibition of IL-8 release at 500 uM preincubated for 5 to 10 mins; summary of the method: as §1
[18] = target: T2, Toll-like receptor 4; assay: Inhibition of LPS-induced TLR4 activation in human whole blood assessed as inhibition of TNFalpha release at 500 uM preincubated for 5 to 10 mins; summary of the method: as §1
[19] = target: T2, Toll-like receptor 4; assay: Inhibition of LPS-induced TLR4 activation in human whole blood assessed as inhibition of TNFalpha release preincubated for 5 to 10 mins; summary of the method: as §1
[20] = target: T2, Toll-like receptor 4; assay: Inhibition of LPS-induced TLR4 activation in human whole blood assessed as inhibition of IL-6 release at 500 uM preincubated for 5 to 10 mins; summary of the method: as §1
[21] = target: T2, Toll-like receptor 4; assay: Inhibition of LPS-induced TLR4 activation in human whole blood assessed as inhibition of IL-8 release preincubated for 5 to 10 mins; summary of the method: as §1

T2 sequence (O00206 whole entry): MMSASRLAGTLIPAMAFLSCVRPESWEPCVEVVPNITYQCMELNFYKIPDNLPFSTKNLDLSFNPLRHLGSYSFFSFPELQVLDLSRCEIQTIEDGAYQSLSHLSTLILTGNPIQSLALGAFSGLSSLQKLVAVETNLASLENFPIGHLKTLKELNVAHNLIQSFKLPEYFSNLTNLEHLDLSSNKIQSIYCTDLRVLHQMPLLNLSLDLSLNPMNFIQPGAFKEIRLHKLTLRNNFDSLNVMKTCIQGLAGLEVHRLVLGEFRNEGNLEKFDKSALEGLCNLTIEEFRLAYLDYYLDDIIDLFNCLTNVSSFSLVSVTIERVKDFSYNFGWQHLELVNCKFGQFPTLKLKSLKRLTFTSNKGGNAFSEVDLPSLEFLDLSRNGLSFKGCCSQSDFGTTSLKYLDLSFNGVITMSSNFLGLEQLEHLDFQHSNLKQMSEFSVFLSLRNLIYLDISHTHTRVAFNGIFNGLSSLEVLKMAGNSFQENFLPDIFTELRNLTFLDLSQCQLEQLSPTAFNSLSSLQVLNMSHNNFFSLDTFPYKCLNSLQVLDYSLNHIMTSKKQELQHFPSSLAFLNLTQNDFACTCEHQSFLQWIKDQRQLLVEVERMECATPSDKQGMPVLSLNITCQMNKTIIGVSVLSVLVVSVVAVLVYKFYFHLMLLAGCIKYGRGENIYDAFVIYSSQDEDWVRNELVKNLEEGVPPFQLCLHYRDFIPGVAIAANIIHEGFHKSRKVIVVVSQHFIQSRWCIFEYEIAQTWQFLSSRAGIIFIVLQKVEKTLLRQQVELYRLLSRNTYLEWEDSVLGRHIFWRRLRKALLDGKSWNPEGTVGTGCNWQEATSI
Sequence of Glycogen synthase kinase-3 alpha (Homo sapiens) (P49840 2-483 limits assumed): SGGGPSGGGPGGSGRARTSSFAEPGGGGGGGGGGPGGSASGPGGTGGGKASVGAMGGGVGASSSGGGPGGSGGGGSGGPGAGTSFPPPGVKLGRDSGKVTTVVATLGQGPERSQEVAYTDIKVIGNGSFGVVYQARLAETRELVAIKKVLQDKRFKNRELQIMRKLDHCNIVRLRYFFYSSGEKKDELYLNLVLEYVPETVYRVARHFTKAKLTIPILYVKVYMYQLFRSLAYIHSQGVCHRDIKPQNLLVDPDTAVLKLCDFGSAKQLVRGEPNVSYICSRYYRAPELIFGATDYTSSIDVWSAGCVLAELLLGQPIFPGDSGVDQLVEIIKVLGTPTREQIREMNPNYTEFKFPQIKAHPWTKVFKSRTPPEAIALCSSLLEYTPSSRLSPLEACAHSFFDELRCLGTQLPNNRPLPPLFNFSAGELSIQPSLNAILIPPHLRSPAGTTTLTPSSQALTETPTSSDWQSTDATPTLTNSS
Sequence of Serine/threonine-protein kinase pim-1 (Homo sapiens) (P11309 whole entry, looked up, the tested form may be a part): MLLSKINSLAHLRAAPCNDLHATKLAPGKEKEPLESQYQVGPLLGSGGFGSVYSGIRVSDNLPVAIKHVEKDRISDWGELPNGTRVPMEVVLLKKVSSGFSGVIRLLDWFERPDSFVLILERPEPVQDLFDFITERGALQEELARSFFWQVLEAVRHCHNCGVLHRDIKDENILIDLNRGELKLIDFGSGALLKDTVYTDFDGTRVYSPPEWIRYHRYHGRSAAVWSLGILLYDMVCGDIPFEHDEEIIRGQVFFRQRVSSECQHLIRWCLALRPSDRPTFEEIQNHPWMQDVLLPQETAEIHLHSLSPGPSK
Sequence of Serine/threonine-protein kinase PAK 1 (Homo sapiens) (Q13153 whole entry, the tested form may be a part): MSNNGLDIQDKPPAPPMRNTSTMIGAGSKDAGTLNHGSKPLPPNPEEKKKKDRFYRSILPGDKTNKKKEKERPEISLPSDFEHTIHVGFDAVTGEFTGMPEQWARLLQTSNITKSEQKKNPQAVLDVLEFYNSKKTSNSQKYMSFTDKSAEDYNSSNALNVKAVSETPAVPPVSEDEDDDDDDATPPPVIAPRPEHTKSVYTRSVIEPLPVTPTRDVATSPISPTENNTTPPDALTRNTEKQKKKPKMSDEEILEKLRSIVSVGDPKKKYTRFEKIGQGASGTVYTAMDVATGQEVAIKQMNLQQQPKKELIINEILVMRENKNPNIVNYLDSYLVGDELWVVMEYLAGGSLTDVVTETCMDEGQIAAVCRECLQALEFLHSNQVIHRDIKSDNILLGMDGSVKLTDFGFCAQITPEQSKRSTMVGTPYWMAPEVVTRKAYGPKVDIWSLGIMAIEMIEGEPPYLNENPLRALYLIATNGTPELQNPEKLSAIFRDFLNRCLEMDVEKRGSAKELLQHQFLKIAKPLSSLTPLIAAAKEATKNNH
Sequence of Proto-oncogene tyrosine-protein kinase Src (Homo sapiens) (P12931 2-536 limits assumed): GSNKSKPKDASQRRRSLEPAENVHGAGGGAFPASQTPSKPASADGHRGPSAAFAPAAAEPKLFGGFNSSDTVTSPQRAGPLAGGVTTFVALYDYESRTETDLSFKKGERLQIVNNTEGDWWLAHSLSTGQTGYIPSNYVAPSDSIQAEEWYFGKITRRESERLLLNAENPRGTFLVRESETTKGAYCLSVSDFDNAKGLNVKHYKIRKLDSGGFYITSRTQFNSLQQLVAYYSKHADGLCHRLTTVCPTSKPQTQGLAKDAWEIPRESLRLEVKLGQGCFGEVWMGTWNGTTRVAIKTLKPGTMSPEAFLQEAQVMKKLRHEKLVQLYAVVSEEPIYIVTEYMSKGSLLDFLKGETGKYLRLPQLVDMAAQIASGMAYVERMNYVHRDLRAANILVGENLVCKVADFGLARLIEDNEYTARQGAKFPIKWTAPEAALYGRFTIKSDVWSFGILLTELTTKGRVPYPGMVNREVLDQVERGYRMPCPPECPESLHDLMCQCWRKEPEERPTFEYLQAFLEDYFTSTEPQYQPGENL
Sequence of RAC-alpha serine/threonine-protein kinase (Homo sapiens) (P31749 whole entry, the tested form may be a part): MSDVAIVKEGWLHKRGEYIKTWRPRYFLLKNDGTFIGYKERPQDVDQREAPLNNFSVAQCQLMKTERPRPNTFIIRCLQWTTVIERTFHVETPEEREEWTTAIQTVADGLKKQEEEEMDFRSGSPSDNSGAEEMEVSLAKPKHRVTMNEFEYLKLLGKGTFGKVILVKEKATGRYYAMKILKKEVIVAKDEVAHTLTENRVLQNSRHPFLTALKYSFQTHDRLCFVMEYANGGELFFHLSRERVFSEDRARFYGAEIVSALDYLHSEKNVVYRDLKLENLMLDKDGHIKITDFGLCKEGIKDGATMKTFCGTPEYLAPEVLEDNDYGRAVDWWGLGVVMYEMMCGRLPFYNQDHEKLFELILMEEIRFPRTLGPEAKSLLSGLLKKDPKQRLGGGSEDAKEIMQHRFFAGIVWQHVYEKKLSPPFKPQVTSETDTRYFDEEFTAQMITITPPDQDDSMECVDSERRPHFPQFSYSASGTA
Sequence of Platelet-derived growth factor receptor beta (Homo sapiens) (P09619 whole entry, the tested form may be a part): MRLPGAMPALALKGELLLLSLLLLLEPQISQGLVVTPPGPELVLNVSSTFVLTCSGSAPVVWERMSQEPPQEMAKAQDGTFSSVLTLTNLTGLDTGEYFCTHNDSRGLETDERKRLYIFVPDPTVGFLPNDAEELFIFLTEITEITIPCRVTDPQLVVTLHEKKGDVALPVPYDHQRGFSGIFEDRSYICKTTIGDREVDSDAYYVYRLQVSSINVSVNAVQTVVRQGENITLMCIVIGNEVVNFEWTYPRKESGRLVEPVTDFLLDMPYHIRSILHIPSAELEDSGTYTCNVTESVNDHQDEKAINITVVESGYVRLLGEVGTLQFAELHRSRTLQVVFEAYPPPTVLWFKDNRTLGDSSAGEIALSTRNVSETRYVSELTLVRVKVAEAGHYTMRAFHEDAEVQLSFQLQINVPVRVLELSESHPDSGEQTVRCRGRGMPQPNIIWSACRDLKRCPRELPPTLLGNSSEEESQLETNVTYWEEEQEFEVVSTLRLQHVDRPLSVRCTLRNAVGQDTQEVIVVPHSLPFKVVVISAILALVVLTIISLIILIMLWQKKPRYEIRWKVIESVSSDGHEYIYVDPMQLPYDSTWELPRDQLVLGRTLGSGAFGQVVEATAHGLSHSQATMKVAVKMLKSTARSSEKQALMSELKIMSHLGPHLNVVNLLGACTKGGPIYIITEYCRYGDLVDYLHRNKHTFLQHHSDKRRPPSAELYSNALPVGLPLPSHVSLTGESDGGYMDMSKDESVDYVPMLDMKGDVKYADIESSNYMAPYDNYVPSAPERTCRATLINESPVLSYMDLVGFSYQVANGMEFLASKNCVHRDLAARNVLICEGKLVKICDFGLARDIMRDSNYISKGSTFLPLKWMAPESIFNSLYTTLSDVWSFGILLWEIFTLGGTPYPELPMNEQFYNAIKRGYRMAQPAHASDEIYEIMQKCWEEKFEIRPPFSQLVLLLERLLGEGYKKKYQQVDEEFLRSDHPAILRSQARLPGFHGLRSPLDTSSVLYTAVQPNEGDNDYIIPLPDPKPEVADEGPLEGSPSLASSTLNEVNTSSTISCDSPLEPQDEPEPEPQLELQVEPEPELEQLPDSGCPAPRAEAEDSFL

SMILES | IC50 [1] | Activity [2] | further results
Cc1nn(Cc2ccccc2Cl)c(C)c1CN(C)C[C@H](O)COc1ccc(Cl)cc1 | 15.6 µM | Non-toxic | 
Cc1nn(Cc2ccccc2Cl)c(C)c1CN(C)C[C@@H](O)COc1ccc(Cl)cc1 | 15.5 µM | Non-toxic | 
Cc1nn(Cc2ccccc2Cl)c(C)c1CN(C)CC(O)COc1ccc(C#N)cc1 (racemic) | 52.7 µM | Non-toxic | 
CCOc1ccc(OCC(O)CN(C)Cc2c(C)nn(Cc3ccccc3C)c2C)cc1 (racemic) | 47.7 µM | Non-toxic | 
C=CCOc1ccc(OCC(O)CN(C)Cc2c(C)nn(Cc3ccccc3Cl)c2C)cc1 (racemic) | 44.6 µM | Non-toxic | 
CCOc1ccc(OCC(O)CN(C)Cc2c(C)nn(Cc3ccccc3C(F)(F)F)c2C)cc1 (racemic) | 32.1 µM | Non-toxic | 
Cc1nn(Cc2ccccc2Cl)c(C)c1CN(C)CC(O)COc1ccc(Cl)cc1 (racemic) | 16.1 µM | Non-toxic | inhibition [3]: ≤ 27%; inhibition [4]: ≤ 27%; inhibition [5]: ≤ 27%; inhibition [6]: ≤ 27%; inhibition [7]: ≤ 27%; inhibition [8]: ≤ 27%; inhibition [9]: ≤ 27%; inhibition [10]: ≤ 27%; inhibition [11]: ≤ 27%; inhibition [12]: ≤ 27%; inhibition [13]: ≤ 27%; inhibition [14]: ≤ 27%
CCOc1ccc(OCC(CN(C)Cc2c(C)nn(Cc3ccccc3Cl)c2C)OC)cc1 (racemic) | 19.8 µM |  | 
Cc1nn(Cc2ccccc2)c(C)c1CN(C)CC(O)COc1ccccc1 (racemic) | > 100 µM | Non-toxic | inhibition [15]: Dose-dependent effect; inhibition [16]: inactive; inhibition [17]: Active; inhibition [18]: Active; inhibition [19]: Dose-dependent effect; inhibition [20]: Active; inhibition [21]: Dose-dependent effect
CCOc1ccc(OC[C@H](O)CN(C)Cc2c(C)nn(Cc3ccccc3Cl)c2C)cc1 | 24.8 µM | Non-toxic | 
CCOc1ccc(OCC(O)CN(C)Cc2c(C)nn(Cc3ccc(Cl)c(Cl)c3)c2C)cc1 (racemic) | 21.8 µM | Non-toxic | 
CCOc1ccc(OCC(O)CN(C)Cc2c(C)nn(Cc3ccc(OC)cc3)c2C)cc1 (racemic) | 67.6 µM | Non-toxic | 
C=CCOc1ccc(OCC(O)CN(C)Cc2c(C)nn(Cc3ccccc3C=C)c2C)cc1 (racemic) | 23.1 µM | Non-toxic | 
Cc1nn(Cc2ccccc2Cl)c(C)c1CN(C)CC(O)COc1ccc(Cl)c(Cl)c1 (racemic) | 20.1 µM | Non-toxic | 
CCOc1ccc(OCC(O)CN(C)Cc2c(C)nn(Cc3ccccc3F)c2C)cc1 (racemic) | 47.7 µM | Non-toxic | 
CCOc1ccc(OCC(O)CN(C)Cc2c(C)nn(Cc3cccc(Cl)c3)c2C)cc1 (racemic) | 16.5 µM | Non-toxic | 
Cc1nn(Cc2ccccc2C(F)(F)F)c(C)c1CN(C)CC(O)COc1ccc(C(F)(F)F)cc1 (racemic) | 27.3 µM | Non-toxic | 
CCOc1ccc(OCC(O)CN(C)Cc2c(C)nn(Cc3ccccc3)c2C)cc1 (racemic) | 51.8 µM | Non-toxic | 
Cc1nn(Cc2ccccc2Cl)c(C)c1CN(C)CC(O)COc1ccccc1 (racemic) | 64.3 µM | Non-toxic | 
Cc1nn(Cc2ccccc2Cl)c(C)c1CN(C)CC(O)COc1ccc(C(F)(F)F)cc1 (racemic) | 23.7 µM | Non-toxic | 
COc1ccccc1OCC(O)CN(C)Cc1c(C)nn(Cc2ccccc2Cl)c1C (racemic) | 92.5 µM | Non-toxic | 
CCOc1ccc(OCC(O)CN(C)Cc2c(C)nn(Cc3ccccc3OC)c2C)cc1 (racemic) | > 100 µM | Non-toxic | 
COCCc1ccc(OCC(O)CN(C)Cc2c(C)nn(Cc3ccccc3Cl)c2C)cc1 (racemic) | 57.3 µM | Non-toxic | 
CCOc1ccc(OC[C@@H](O)CN(C)Cc2c(C)nn(Cc3ccccc3Cl)c2C)cc1 | 24.3 µM | Non-toxic | 
C=Cc1ccccc1Cn1nc(C)c(CN(C)CC(O)COc2ccc(OCC)cc2)c1C (racemic) | 24.7 µM | Non-toxic | 
C=Cc1ccccc1Cn1nc(C)c(CN(C)CC(O)COc2ccc(Cl)cc2)c1C (racemic) | 23.2 µM | Non-toxic | 

From ChEMBL document CHEMBL1821673, “Development of β-amino alcohol derivatives that inhibit Toll-like receptor 4 mediated inflammatory response as potential antiseptics” (J Med Chem, 2011)
